Reference: ChEMBL document CHEMBL1124568, “2,4-Diamino-5-benzylpyrimidines as antibacterial agents. 13. Some alkenyl derivatives with high in vitro activity against anaerobic organisms” (J Med Chem, 1989)
In brackets after ≈: the same amount, converted by molar mass.

Assays:
[1] = target: T1, Dihydrofolate reductase (Rattus norvegicus, UniProt Q920D2); assay: In vitro inhibition of rat liver dihydrofolate reductase.; conditions: read-out: I50
T1 sequence (Q920D2 whole entry): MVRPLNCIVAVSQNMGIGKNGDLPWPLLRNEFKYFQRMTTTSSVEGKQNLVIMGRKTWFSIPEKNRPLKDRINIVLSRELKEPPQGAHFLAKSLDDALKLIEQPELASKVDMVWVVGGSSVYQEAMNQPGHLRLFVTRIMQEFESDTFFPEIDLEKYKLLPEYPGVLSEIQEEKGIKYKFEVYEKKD

[2] = target: Bifunctional dihydrofolate reductase-thymidylate synthase (Plasmodium berghei str. ANKA, UniProt Q27713); assay: In vitro inhibition of dihydrofolate reductase of Plasmodium berghei; conditions: read-out: I50
[3] = system: Klebsiella aerogenes; assay: Ratio of antibacterial (Enterobacter aerogenes, 2201/86) activities of compound and trimethoprim; assay type: functional
Method in brief: (§1)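 Each MIC is divided by the MIC of trimethoprim run alongside. Serial dilutions were normally 0.1, 0.3, 1, 3, 10, etc., and occasionally 1, 5 and 10. For E. coli the value is the average over six strains.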

[4] = system: Klebsiella pneumoniae; assay: Ratio of antibacterial (Klebsiella pneumoniae CN3632) activities of compound and trimethoprim; assay type: functional; method in brief: as §1
[5] = system: Proteus vulgaris; assay: Ratio of antibacterial (Proteus vulgaris CN329) activities of compound and trimethoprim; assay type: functional; method in brief: as §1
[6] = system: Shigella dysenteriae; assay: (§2) Ratio of antibacterial (Shigella dysentariae CN513) activities of compound and trimethoprim; assay type: functional
[7] = system: Staphylococcus aureus; assay: Ratio of antibacterial (Staphylococcus aureus CN491) activities of compound and trimethoprim; assay type: functional; method in brief: as §1
[8] = system: Salmonella; assay: Ratio of antibacterial (Salmonella typhi CN512) activities of compound and trimethoprim; assay type: functional, salmonella typhosa
[9] = system: Escherichia coli; assay: Ratio of antibacterial (Escherichia coli CN314) activities of compound and trimethoprim; assay type: functional
[10] = target: T2, Dihydrofolate reductase (Escherichia coli, UniProt P0ABQ4); assay: In vitro inhibition of dihydrofolate reductase of Escherichia coli; conditions: read-out: I50
T2 sequence (P0ABQ4 whole entry): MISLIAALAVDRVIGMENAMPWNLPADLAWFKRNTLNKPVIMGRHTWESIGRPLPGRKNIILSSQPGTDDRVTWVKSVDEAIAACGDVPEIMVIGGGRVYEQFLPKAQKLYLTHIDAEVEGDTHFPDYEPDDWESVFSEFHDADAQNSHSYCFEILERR
Method in brief: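 The E. coli DHFR assay contained 1 nM enzyme, with the lower limit for I50 arbitrarily set at 2 nM. I50 was estimated from plots of % inhibition of steady-state velocity vs log inhibitor concentration.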

[11] = system: Streptococcus pyogenes; assay: Ratio of antibacterial (Streptococcus pyogenes CN10) activities of compound and trimethoprim
[12] = system: Phocaeicola vulgatus; assay: Ratio of antibacterial (Bacteroides vulgatus) activities compared to that of trimethoprim and metronidazole; assay type: functional
[13] = system: Bacteroides thetaiotaomicron; assay: Ratio of antibacterial (Bacteroides thetaiotaomicron) activities compared to that of trimethoprim and metronidazole; assay type: functional
[14] = system: Clostridioides difficile; assay: Ratio of antibacterial (Clostridium difficile) activities compared to that of trimethoprim and metronidazole; assay type: functional
[15] = system: Clostridium perfringens; assay: Ratio of antibacterial (Clostridium perfringens) activities compared to that of trimethoprim and metronidazole; assay type: functional
[16] = target: Dihydrofolate reductase (Staphylococcus aureus, UniProt P0A017); assay: Antibacterial activity against Staphylococcus aureus DHFR
Method in brief: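 S. aureus (strain S8862) DHFR was partially purified by ammonium sulfate fractionation and gel filtration. The assay used 0.1 M imidazole chloride pH 6.4, 12 mM mercaptoethanol, 60 µM NADPH and 45 µM dihydrofolate at 30 °C, read at 340 nm. Enzyme, NADPH and inhibitor were preincubated 2 min before dihydrofolate was added. I50 came from % inhibition vs log[inhibitor] plots of steady-state velocities.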

[17] = system: Escherichia coli; assay: Antibacterial (Escherichia coli) activity compared to trimethoprim.; assay type: functional; method in brief: as §1
[18] = system: Fusobacterium nucleatum; assay: Ratio of antibacterial (Fusobacterium nucleatum) activities compared to that of trimethoprim and metronidazole; assay type: functional
[19] = system: Klebsiella pneumoniae; assay: Antibacterial (Klebsiella pneumoniae CN3632) activity compared to trimethoprim.; assay type: functional; method in brief: as §1
[20] = system: Mycolicibacterium smegmatis; assay: Antibacterial (Mycobacterium smegmatis S3254) activity compared to trimethoprim.; assay type: functional; method in brief: as §1
[21] = system: Pasteurella multocida; assay: Antibacterial (Pasteurella multocides ATCC 6587) activity compared to trimethoprim.; assay type: functional; method in brief: as §1
[22] = system: Proteus vulgaris; assay: Antibacterial (Proteus vulgaris CN329) activity compared to trimethoprim.; assay type: functional; method in brief: as §1
[23] = Antibacterial (Salmonella typhi CN512) activity compared to trimethoprim.; assay type: functional, salmonella typhosa
[24] = system: Shigella flexneri; assay: Antibacterial (Shigella flexneri CN6007) activity compared to trimethoprim.; assay type: functional; method in brief: as §1
[25] = system: Serratia marcescens; assay: Antibacterial (Serratia marcescens CN2398) activity compared to trimethoprim.; assay type: functional; method in brief: as §1
[26] = system: Streptococcus pyogenes; assay: Antibacterial ([…] CN10) activity compared to trimethoprim.; assay type: functional; method in brief: as §1
[27] = system: Staphylococcus aureus; assay: Antibacterial (Staphylococcus aureus CN491) activity compared to trimethoprim.; assay type: functional; method in brief: as §1
[28] = system: Klebsiella aerogenes; assay: Antibacterial (Enterobacter aerogenes 2201/86) activity compared to trimethoprim.; assay type: functional; method in brief: as §1
[29] = target: T2, Dihydrofolate reductase; assay: Antibacterial activity against Escherichia coli DHFR
Method in brief: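 E. coli DHFR assay with 1 nM enzyme. I50 is the inhibitor concentration that halves the standard-assay velocity. […] Apparent Ki for some inhibitors was obtained by the Henderson method.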

[30] = Half-life in dogs Plasma; assay type: ADME, organism-based, Canis lupus familiaris; conditions: dog
Method in brief: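 Two fasted (18 h) male beagles received 5 mg/kg […] (free base), co-dosed with 5 mg/kg trimethoprim in propylene glycol. Jugular plasma was sampled from 0.17 to 24 h. Drug was extracted, separated by TLC and read by fluorescence densitometry. t1/2 came from least-squares linear regression of the postabsorption segment of the plasma curve.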

[31] = system: Shigella dysenteriae; assay: as §2

Sequence of Bifunctional dihydrofolate reductase-thymidylate synthase (Q27713 whole entry): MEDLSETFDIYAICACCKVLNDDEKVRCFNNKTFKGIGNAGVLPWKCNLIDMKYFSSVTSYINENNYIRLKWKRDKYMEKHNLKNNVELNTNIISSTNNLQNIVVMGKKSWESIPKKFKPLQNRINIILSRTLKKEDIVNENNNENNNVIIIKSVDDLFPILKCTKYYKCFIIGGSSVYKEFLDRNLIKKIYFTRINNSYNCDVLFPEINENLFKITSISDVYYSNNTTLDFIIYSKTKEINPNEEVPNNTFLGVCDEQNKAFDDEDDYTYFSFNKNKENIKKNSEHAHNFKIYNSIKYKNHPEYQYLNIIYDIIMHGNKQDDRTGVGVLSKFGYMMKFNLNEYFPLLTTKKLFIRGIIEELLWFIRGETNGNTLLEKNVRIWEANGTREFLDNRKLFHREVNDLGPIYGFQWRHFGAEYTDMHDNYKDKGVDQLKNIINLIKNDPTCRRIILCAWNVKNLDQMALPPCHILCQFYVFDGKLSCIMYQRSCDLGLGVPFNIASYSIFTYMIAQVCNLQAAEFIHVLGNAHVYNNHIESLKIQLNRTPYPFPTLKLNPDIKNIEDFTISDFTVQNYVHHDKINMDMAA
Sequence of Dihydrofolate reductase (Staphylococcus aureus, UniProt P0A017) (P0A017 whole entry): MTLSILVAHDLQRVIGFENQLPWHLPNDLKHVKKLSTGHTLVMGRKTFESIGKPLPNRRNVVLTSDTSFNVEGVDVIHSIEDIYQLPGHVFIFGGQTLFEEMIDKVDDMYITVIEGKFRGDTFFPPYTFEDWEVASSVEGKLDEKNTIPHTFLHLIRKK

Row | Compound | IC50 [1] [nM] | IC50 [2] [nM] | MIC [3] [µg/mL] | MIC [4] [µg/mL] | MIC [5] [µg/mL] | MIC [6] [µg/mL] | MIC [7] [µg/mL] | MIC [8] [µg/mL] | MIC [9] [µg/mL] | IC50 [10] [nM] | MIC [11] [µg/mL] | MIC [12] [µg/mL] | MIC [13] [µg/mL] | MIC [14] [µg/mL] | MIC [15] [µg/mL] | MIC [17] [µg/mL] | MIC [18] [µg/mL] | MIC [19] [µg/mL] | MIC [21] [µg/mL] | MIC [22] [µg/mL] | further results
1 | CCCc1cc(Cc2cnc(N)nc2N)cc2c1OC(C)C2 (stereo unspecified) | 6250 | 93 | 100 | 100 | 30 | 30 | 1 | 100 | 30 | 21 | 1 |  |  |  |  |  |  |  |  |  | 
2 | C=CCc1cc(Cc2cnc(N)nc2N)cc(CC=C)c1OC | 18000 |  |  |  |  |  |  |  |  |  |  | 0.2 | 0.2 | > 25 | 25 | 72 (≈ 232 µM) | 0.8 | > 10 | 20 (≈ 64.4 µM) | 100 (≈ 322 µM) | Ki [16]: 2.1 nM; MIC [20]: 10 µg/mL (≈ 32.2 µM); MIC [23]: 100 µg/mL (≈ 322 µM); MIC [24]: 100 µg/mL (≈ 322 µM); MIC [25]: > 10 µg/mL; MIC [26]: 1 µg/mL (≈ 3.22 µM); MIC [27]: 5 µg/mL (≈ 16.1 µM); MIC [28]: 100 µg/mL (≈ 322 µM)
3 | CCCc1cc(Cc2cnc(N)nc2N)cc2c1OC(C)(C)C2 | 9900 | 240 | 100 | 100 | 100 | 300 | 3 | 300 | 100 | 280 | 3 |  |  |  |  |  |  |  |  |  | 
4 | C=CCc1cc(Cc2cnc(N)nc2N)cc(CCC)c1OC | 15000 |  |  |  |  |  |  |  |  |  |  | 0.2 | 0.1 | 25 | 12.5 | 38 (≈ 122 µM) | 0.8 | 100 (≈ 320 µM) | 10 (≈ 32 µM) | > 50 | MIC [20]: 0.5 µg/mL (≈ 1.6 µM); MIC [23]: 100 µg/mL (≈ 320 µM); MIC [24]: 100 µg/mL (≈ 320 µM); MIC [25]: > 10 µg/mL; MIC [26]: 2 µg/mL (≈ 6.4 µM); MIC [27]: 1 µg/mL (≈ 3.2 µM); MIC [28]: 100 µg/mL (≈ 320 µM); Ki [29]: 1.6 nM
5 | CCc1cc(Cc2cnc(N)nc2N)cc2c1OC(C)C2 (stereo unspecified) | 11000 | 100 | 30 | 30 | 30 | 30 | 1 | 30 | 30 | 19 | 1 |  |  |  |  |  |  |  |  |  | 
6 | CCCc1cc(Cc2cnc(N)nc2N)cc(CCC)c1O |  |  |  |  |  |  |  |  |  |  |  |  |  |  |  |  |  |  |  |  | Ki [29]: 1.7 nM
7 | CCCc1cc(Cc2cnc(N)nc2N)cc2c1OC(C)C2C (stereo unspecified) | 2040 | 12 | 30 | 100 | 100 | 100 | 1 | 100 | 30 | 13 | 1 |  |  |  |  |  |  |  |  |  | 
8 | COc1cc(Cc2cnc(N)nc2N)cc(OC)c1OC [TRIMETHOPRIM] |  |  |  |  |  |  |  |  |  |  |  | 6.2 | 12.5 | > 25 | > 25 | 1 (≈ 3.44 µM) | 0.8 | 1 (≈ 3.44 µM) | 1 (≈ 3.44 µM) | 1 (≈ 3.44 µM) | half-life [30]: 3.44 h; MIC [23]: 1 µg/mL (≈ 3.44 µM); MIC [31]: 1 µg/mL; MIC [26]: 1 µg/mL (≈ 3.44 µM); MIC [27]: 1 µg/mL (≈ 3.44 µM); MIC [28]: 1 µg/mL (≈ 3.44 µM)
